Measurements: ChEMBL document CHEMBL5104102, “Discovery of FtsZ inhibitors by virtual screening as antibacterial agents and study of the inhibition mechanism” (RSC Med Chem, 2022)
Converted amounts (≈) assume the structure as drawn.

Legend:
Bacillus subtilis = assay: Antibacterial activity against Bacillus subtilis 168 assessed as inhibition of bacterial growth incubated for 18 hrs by CLSI protocol based two-fold serial dilution assay; assay type: functional
In short: (§1)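 B. subtilis 168 or E. coli ATCC 25922 was grown in MHB and tested by CLSI-based broth microdilution. An overnight culture (37 °C, 250 rpm) was diluted tenfold, grown 2 h, and set to 5 × 10^6 CFU mL−1 by A600. Cells were added to two-fold serial compound dilutions (1% DMSO) and incubated 18 h at 37 °C. Read-out was A600, in duplicate. MIC was the lowest concentration giving A600 < 0.1.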

Staphylococcus aureus [1] = assay: Antibacterial activity against Staphylococcus aureus 29213 assessed as inhibition of bacterial growth incubated for 18 hrs by CLSI protocol based two fold serial dilution method; assay type: functional
In short: as §1, with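 “S. aureus” for “B. subtilis 168 or E. coli”, “29213” for “25922”, “CAMHB” for “MHB”, “mL−1.” for “mL−1 by A600.”, “with” for “giving”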

Escherichia coli = assay: Antibacterial activity against Escherichia coli 25922 assessed as inhibition of bacterial growth incubated for 18 hrs by CLSI protocol based two fold serial dilution method; assay type: functional; in short: as §1
Staphylococcus aureus [2] = assay: Antibacterial activity against methicillin-resistant Staphylococcus aureus BAA 41 assessed as inhibition of bacterial growth incubated for 18 hrs by CLSI protocol based two fold serial dilution method; assay type: functional
In short: (§2)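 CAMHB culture grown overnight at 37 °C with shaking at 250 rpm, diluted 10-fold, and grown 2 h. Inoculum set to 5 × 10^6 CFU mL−1 by A600. Compounds in DMSO were serially diluted two-fold, with 1% DMSO per well. Read at A600 after 18 h at 37 °C. MIC is the lowest concentration giving A600 < 0.1. Run in duplicate.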

Staphylococcus aureus [3] = assay: Antibacterial activity against methicillin-resistant Staphylococcus aureus BAA 44 assessed as inhibition of bacterial growth incubated for 18 hrs by CLSI protocol based two fold serial dilution method; assay type: functional; in short: as §2
Staphylococcus aureus [4] = assay: Antibacterial activity against methicillin-resistant Staphylococcus aureus ATCC 43300 assessed as inhibition of bacterial growth incubated for 18 hrs by CLSI protocol based two fold serial dilution method; assay type: functional; in short: as §2
Staphylococcus aureus [5] = assay: Antibacterial activity against methicillin-resistant Staphylococcus aureus ATCC 33591 assessed as inhibition of bacterial growth incubated for 18 hrs by CLSI protocol based two fold serial dilution method; assay type: functional; in short: as §2
Staphylococcus aureus [6] = assay: Antibacterial activity against methicillin-resistant Staphylococcus aureus ATCC 33592 assessed as inhibition of bacterial growth incubated for 18 hrs by CLSI protocol based two fold serial dilution method; assay type: functional; in short: as §2
Staphylococcus aureus [7] = assay: Antibacterial activity against methicillin-resistant Staphylococcus aureus BAA 1720 assessed as inhibition of bacterial growth incubated for 18 hrs by CLSI protocol based two fold serial dilution method; assay type: functional; in short: as §2
Staphylococcus aureus [8] = assay: Synergistic antibacterial activity against methicillin-resistant Staphylococcus aureus BAA 41 assessed as inhibition of bacterial growth incubated for 18 hrs in presence of PC190723 by checkerboard assay; assay type: functional
Staphylococcus aureus [9] = assay: Synergistic antibacterial activity against methicillin-resistant Staphylococcus aureus BAA 41 assessed as FICI incubated for 18 hrs in presence of S2727 by checkerboard assay; assay type: functional
In short: (§3)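 Checkerboard against MRSA BAA 41. Compound two-fold serially diluted across the plate and methicillin down it. Inoculum 5 × 10^5 CFU mL−1, with untreated-cell columns. Incubated at 37 °C for 16–24 h and growth read as A600. FICI computed from the combined MICs, and <0.5 taken as synergy.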

Staphylococcus aureus [10] = assay: Synergistic antibacterial activity against methicillin-resistant Staphylococcus aureus BAA 41 assessed as FICI incubated for 18 hrs in presence of S2163 by checkerboard assay; assay type: functional; in short: as §3
Staphylococcus aureus [11] = assay: Synergistic antibacterial activity against methicillin-resistant Staphylococcus aureus BAA 41 assessed as FICI incubated for 18 hrs in presence of PC190723 by checkerboard assay; assay type: functional; in short: as §3
Staphylococcus aureus [12] = assay: microbe, parasite or virus in culture; conditions: BAA 41, 18 h
Staphylococcus aureus [13] = assay: microbe, parasite or virus in culture; conditions: BAA 41, 18 h; remark: listed apart in the source

| Compound | MIC (Bacillus subtilis) | MIC (Staphylococcus aureus [1]) | MIC (Escherichia coli) | also measured |
| --- | --- | --- | --- | --- |
| Cc1cnc(-c2cc(N3CCN(C(=O)CCS(C)(=O)=O)CC3)ncc2Cl)c(C)c1 | > 128 µg/mL | > 128 µg/mL | > 128 µg/mL |  |
| COCCOc1ccc2c(c1)ncn2-c1ccc2cccc(N3CCC(N)CC3)c2n1 | > 128 µg/mL | > 128 µg/mL | > 128 µg/mL |  |
| COc1ccc(-c2cc3c(C)nc(N)nc3n([C@H]3CC[C@H](OCCO)CC3)c2=O)cn1 [PF-04691502] | > 128 µg/mL | > 128 µg/mL | > 128 µg/mL |  |
| COc1ccccc1S(=O)(=O)Nc1ccc2c(c1)CN(C)C(=O)N2 | > 128 µg/mL | > 128 µg/mL | > 128 µg/mL |  |
| COc1cccc(OC)c1C(=O)N[C@@H]1C(=O)N2[C@@H]1SC(C)(C)[C@@H]2C(=O)O [METHICILLIN] |  |  |  | MIC (Staphylococcus aureus [2]): 1020 µg/mL (≈ 2690 µM); MIC (Staphylococcus aureus [3]): 512 µg/mL (≈ 1350 µM); MIC (Staphylococcus aureus [4]): 256 µg/mL (≈ 673 µM); MIC (Staphylococcus aureus [5]): 512 µg/mL (≈ 1350 µM); MIC (Staphylococcus aureus [6]): 256 µg/mL (≈ 673 µM); MIC (Staphylococcus aureus [7]): 256 µg/mL (≈ 673 µM); MIC (Staphylococcus aureus [8]): 4 µg/mL; fractional inhibitory concentration index (FICI) (Staphylococcus aureus [9]): 0.5; fractional inhibitory concentration index (FICI) (Staphylococcus aureus [10]): >1; fractional inhibitory concentration index (FICI) (Staphylococcus aureus [11]): 0.52; MIC (Staphylococcus aureus [12]): 4 µg/mL (≈ 10.5 µM); MIC (Staphylococcus aureus [13]): 1 µg/mL (≈ 2.63 µM) |
